Compound activity as filed in PubChem.
Myeloid diff 2 – compounds promoting myeloid differentiation; hit rate 1% among 360,000; ER-HoxA9 myeloid progenitors, lysozyme-GFP differentiation, flow cytometry; calls only at 10 µM;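 active = normalized GFP-positive differentiation at or above the plate's own cutoff, the solvent-only control mean plus 3 SD; inconclusive = no clear call, values can overlap the other calls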;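 also: cells exposed to compound for four days before flow analysis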
ABCB6 inh MLPCN – blocks the human ABCB6 transporter; hit rate 0.19% among 360,000; K562-ABCB6 porphyrin accumulation, flow cytometry, 1 h; stronger effect = lower value; fluorescence ratio to DMSO, % at 10 µM; AID 602162; Q9NP58;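 active = fluorescence ratio to DMSO below 75%, the collection mean minus 3 SD; inconclusive = too few cells collected in the well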;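 also: signal is porphyrin accumulated inside mitochondria; 100% equals median channel fluorescence of DMSO control wells; lower ratio means ABCB6 inhibition with less porphyrin fluorescence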
Target sequence (Q9NP58 whole entry, looked up): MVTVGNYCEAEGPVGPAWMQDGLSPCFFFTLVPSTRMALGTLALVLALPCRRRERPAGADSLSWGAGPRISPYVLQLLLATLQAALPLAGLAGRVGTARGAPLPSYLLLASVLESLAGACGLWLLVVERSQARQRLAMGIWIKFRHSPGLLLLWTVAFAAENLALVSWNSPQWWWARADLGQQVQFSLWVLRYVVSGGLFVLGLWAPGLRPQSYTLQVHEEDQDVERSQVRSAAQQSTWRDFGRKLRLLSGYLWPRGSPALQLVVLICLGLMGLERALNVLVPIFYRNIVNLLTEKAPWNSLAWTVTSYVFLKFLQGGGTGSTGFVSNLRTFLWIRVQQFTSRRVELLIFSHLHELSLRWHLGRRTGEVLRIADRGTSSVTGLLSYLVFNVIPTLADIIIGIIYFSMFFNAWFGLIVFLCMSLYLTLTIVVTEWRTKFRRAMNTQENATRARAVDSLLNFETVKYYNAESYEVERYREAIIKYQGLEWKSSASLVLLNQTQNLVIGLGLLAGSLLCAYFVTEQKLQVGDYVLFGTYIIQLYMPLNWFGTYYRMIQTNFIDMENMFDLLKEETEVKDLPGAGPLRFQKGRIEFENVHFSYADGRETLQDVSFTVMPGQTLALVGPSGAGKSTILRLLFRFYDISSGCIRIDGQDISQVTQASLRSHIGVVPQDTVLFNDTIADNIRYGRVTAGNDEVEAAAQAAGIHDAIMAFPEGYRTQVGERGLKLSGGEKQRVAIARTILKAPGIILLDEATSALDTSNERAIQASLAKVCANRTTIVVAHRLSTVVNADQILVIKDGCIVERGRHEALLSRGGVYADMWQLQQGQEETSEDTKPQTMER
XiGFP reactiv – reactivates the inactive X chromosome in mouse fibroblasts | XiGFP mouse fibroblasts, % GFP-positive cells imaging, 3 d; cells co-treated with 5-aza-dC sensitizer; scaled so ellipticine positive control = 100% | activation, % at 7.58 µM | hit rate 0.055% among 360,000;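 active = mean normalized replicate activation at least 10% and every replicate at or above 10%; inconclusive = only one of the two criteria met; inactive = mean below 10% and not all replicates reach 10%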;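 also: 0% = median of on-plate neutral control wells and 100% = ellipticine 6 µM median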
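System: SV40-immortalized XiGFP fibroblast cells, line 68-5-11 / Incubation: 3-day compound exposure, then 15 min fixation at room temperature / Compound: single concentration per compound, delivered by pin transfer / Buffer or medium: DMEM plus 5-aza-dC sensitizer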
An asterisk follows results filed as active. This excerpt belongs to a sample that is enriched for hits.

O=C(Nc1ccccc1)N1CC(=O)N2[C@H](CO)[C@@H](c3ccc(C#CC4CC4)cc3)[C@@H]2C1 was read as XiGFP reactiv 0.6.
For C[C@H](CO)N1C[C@H](C)[C@H](CN(C)C(=O)Nc2ccc3c(c2)OCO3)OCCCC[C@H](C)Oc2ccc(NC(=O)Nc3ccc(F)cc3)cc2C1=O the results were XiGFP reactiv 0.3.
For O=C(C[C@@H]1C[C@@H]2c3cc(NC(=O)c4cccnc4)ccc3O[C@@H]2[C@@H](CO)O1)NCc1ccc(Oc2ccccc2)cc1 the results were XiGFP reactiv 0.2.
CCNC(=O)[C@H]1[C@H](CO)[C@H]2Cn3c(ccc(-c4ccc(F)cc4)c3=O)[C@H]2N1C was read as XiGFP reactiv 0.7.
COc1cccc(Nc2nc(C(N)c3ccccc3)cs2)n1 (stereo not given) was read as Myeloid diff 2 active, ABCB6 inh MLPCN 95.0 and XiGFP reactiv 0.1.
COc1ccccc1CN1C(=O)CN(C2CCCC2)C(=O)C1c1ccc(F)cc1 (stereo not given) was read as Myeloid diff 2 active and ABCB6 inh MLPCN 97.0.
For OC(COCC1CC=CCC1)Cn1cnc2ccccc21 (stereo not given) the results were Myeloid diff 2 inactive and ABCB6 inh MLPCN 94.0.
`FC(F)c1nnc2ccc(Cl)nn12` gave Myeloid diff 2 inactive, ABCB6 inh MLPCN 94.0 and XiGFP reactiv 0.2.
For CCN1/C(=C/c2ccc3cc(C)ccc3[n+]2CC)Sc2ccccc21 the results were Myeloid diff 2 inconclusive and XiGFP reactiv 448.2*.
Screening CCOC(=O)CCSc1nc(C)cc(C(F)(F)F)c1C#N returned Myeloid diff 2 active and ABCB6 inh MLPCN 244.0.
For O=C(CN1CCOCC1)Nc1cc(C(F)(F)F)ccc1Cl the results were Myeloid diff 2 inactive, ABCB6 inh MLPCN 93.0 and XiGFP reactiv 0.1.
`Cc1ccc(N2C(=O)C(CN3CCCCC3)C2c2ccccc2)cc1` (stereo not given) gave Myeloid diff 2 inactive, ABCB6 inh MLPCN 96.0 and XiGFP reactiv 0.0.
Screening O=C1c2cccc3c(N4CCCCC4)ccc(c23)C(=O)N1CCO returned Myeloid diff 2 inactive and ABCB6 inh MLPCN 112.0.
`CCCC(=O)OCCNc1cc(Sc2nccn2C)c2nonc2c1[N+](=O)[O-]` gave Myeloid diff 2 inconclusive, ABCB6 inh MLPCN 96.0 and XiGFP reactiv 22.6*.
`O=C1CN(Cc2ccc(F)cc2)C[C@@H]2[C@H](c3ccc(Br)cc3)[C@@H](CO)N12` gave XiGFP reactiv 0.1.
COc1ccc(CC(=O)Nc2cccc(S(=O)(=O)N3CCCCCC3)c2)cc1OC was read as Myeloid diff 2 active, ABCB6 inh MLPCN 91.0 and XiGFP reactiv 0.0.
For O=C1C(c2ccc(F)cc2)N(Cc2ccc3c(c2)OCO3)C(=O)CN1C1CCCC1 (stereo not given) the results were Myeloid diff 2 inactive and ABCB6 inh MLPCN 103.0.
`C[C@H]1CN(C)C(=O)Cc2cc(NS(C)(=O)=O)ccc2O[C@H]1CN(C)S(C)(=O)=O` gave XiGFP reactiv 0.0.
CC(C)NC(=O)c1ccc(COc2cccc3ccccc23)o1 was read as Myeloid diff 2 inactive, ABCB6 inh MLPCN 98.0 and XiGFP reactiv 0.1.
O=C(COC(=O)CNC(=O)c1cccc([N+](=O)[O-])c1)NCc1ccco1 was read as Myeloid diff 2 active, ABCB6 inh MLPCN 99.0 and XiGFP reactiv 0.0.
Screening Cc1ccc(NC(=O)COC(=O)CCC(=O)c2cccs2)cc1 returned Myeloid diff 2 inactive, ABCB6 inh MLPCN 103.0 and XiGFP reactiv 0.0.
For CCN1/C(=C/C=C/c2sc3ccccc3[n+]2CC)Sc2ccccc21 the results were Myeloid diff 2 inactive and ABCB6 inh MLPCN inactive.
For O=C(NCc1ccc(F)cc1)c1cccc2c1C(=O)c1ccc(N3CCC(N4CCCCC4)CC3)cc1S2(=O)=O the results were Myeloid diff 2 active, ABCB6 inh MLPCN 154.0 and XiGFP reactiv 0.2.
CS(=O)(=O)N1N=C(c2ccc(Br)cc2)CC1c1cccs1 (stereo not given) was read as Myeloid diff 2 inactive and ABCB6 inh MLPCN 119.0.
For CCS(=O)(=O)N(C)C[C@@H]1OCc2ccccc2-c2c(n(C)c3ccccc23)C(=O)N([C@@H](C)CO)C[C@@H]1C the results were XiGFP reactiv 0.1.
CCOC(=O)c1ccc(NC(=O)Nc2ccn(C)n2)cc1 was read as Myeloid diff 2 active and ABCB6 inh MLPCN 99.0.
For C[C@@H]1CN([C@@H](C)CO)C(=O)c2cccc(NC(=O)Nc3ccccc3)c2O[C@H]1CN(C)S(=O)(=O)c1ccc(F)cc1 the results were XiGFP reactiv 0.0.
For Cc1ccc(S(=O)(=O)N2CCN(C(=O)C3CCCO3)CC2)cc1 (stereo not given) the results were Myeloid diff 2 inactive, ABCB6 inh MLPCN 100.0 and XiGFP reactiv 0.0.
Screening COc1cc(/C=C(\C#N)c2nc(-c3cc4ccccc4oc3=O)cs2)ccc1O returned Myeloid diff 2 active, ABCB6 inh MLPCN 188.0 and XiGFP reactiv 0.0.
Cc1cc(C(=O)N/N=C/c2ccc([N+](=O)[O-])cc2)c2ccccc2n1 was read as Myeloid diff 2 active, ABCB6 inh MLPCN 93.0 and XiGFP reactiv 0.3.
C=CCNc1nc(NCc2ccc(N(C)C)cc2)c2sc(-c3ccccc3)cc2n1 was read as Myeloid diff 2 active, ABCB6 inh MLPCN 99.0 and XiGFP reactiv 0.0.
`O=C(NC1CC1)c1cccc2c1C(=O)c1ccc(N3CCC(Cc4ccccc4)CC3)cc1S2(=O)=O` gave Myeloid diff 2 inactive, ABCB6 inh MLPCN 136.0 and XiGFP reactiv 0.0.
`Cc1ccc2nc(/C(C#N)=C/c3ccccc3C(=O)O)[nH]c2c1` gave Myeloid diff 2 inactive, ABCB6 inh MLPCN 99.0 and XiGFP reactiv 0.2.
Screening CN(C)C(=O)[C@H]1[C@H](CO)[C@H]2Cn3c(ccc(C4=CCCC4)c3=O)[C@H]2N1C(=O)Cc1cccnc1 returned XiGFP reactiv 0.3.
For O=C(c1ccco1)N1CCN(C(=O)c2cn(-c3ccccc3)nc2-c2ccc(F)cc2)CC1 the results were Myeloid diff 2 inactive, ABCB6 inh MLPCN 102.0 and XiGFP reactiv 0.0.
For Cc1nnc(N2C(=O)C(O)=C(C(=O)c3ccco3)C2c2ccc(F)cc2)s1 (stereo not given) the results were Myeloid diff 2 inactive, ABCB6 inh MLPCN 102.0 and XiGFP reactiv 0.0.
O=C(CCC(=O)Nc1ccccc1)NNC(=O)CCc1ccccc1 was read as Myeloid diff 2 inactive, ABCB6 inh MLPCN 102.0 and XiGFP reactiv 0.0.
For CN(C)CC#Cc1ccc([C@H]2[C@@H](CO)N3CCCCN(S(=O)(=O)c4ccccc4F)C[C@@H]23)cc1 the results were XiGFP reactiv -0.1.
For COc1ccc(N[C@@H]2CCN3C(=O)c4ccccc4[C@@H]3C[C@H]2O)cc1 the results were Myeloid diff 2 inactive, ABCB6 inh MLPCN 102.0 and XiGFP reactiv 0.1.
For CCC(C)n1c(NC(=O)c2ccccc2)c(C#N)c2nc3ccccc3nc21 (stereo not given) the results were Myeloid diff 2 active and ABCB6 inh MLPCN 114.0.
COc1ccc(-n2nnnc2SCC(=O)NNC(=O)c2ccc([N+](=O)[O-])cc2)cc1 was read as Myeloid diff 2 inactive, ABCB6 inh MLPCN 69.0* and XiGFP reactiv 0.2.
COc1ccc(CCn2ccc(O)c(Cc3ccc(Cl)cc3)c2=O)cc1OC was read as Myeloid diff 2 active, ABCB6 inh MLPCN 125.0 and XiGFP reactiv 0.1.
CCC(=O)Nc1ccc2c(c1)OC[C@@H](C)N(C(=O)Cc1ccccn1)C[C@H](C)[C@@H](OC)CN(C)C2=O was read as XiGFP reactiv 1.2.
`CCC(=O)N1C[C@@H](C)[C@@H](OC)CN(C)C(=O)c2ccc(NC(=O)Nc3ccccc3)cc2OC[C@@H]1C` gave XiGFP reactiv 0.2.
